Assay results taken from ChEMBL document CHEMBL1833859, “Discovery of novel imidazo[1,2-a]pyrazin-8-amines as Brk/PTK6 inhibitors” (Bioorg Med Chem Lett, 2011).

Key:
[1] = Inhibition of CYP; type: ADME
[2] = AUC (0 to 6 hrs) in mouse at 30 mg/kg, po; type: ADME, organism-based; design: time < 6 hr, dose 30 mg/kg, route oral; details: plasma
How it was run: (§1)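 Mouse pharmacokinetics, 15 animals per dose group, dosed intraperitoneally at 30 mg/kg or orally at 10, 30 or 100 mg/kg. Plasma levels were followed from 0 to 6 h.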

[3] = AUC (0 to 6 hrs) in mouse at 30 mg/kg, ip; type: ADME, organism-based; design: time < 6 hr, dose 30 mg/kg, route intraperitoneal; details: plasma; how it was run: as §1
[4] = Cmax in mouse at 30 mg/kg, ip; type: ADME, organism-based; design: dose 30 mg/kg, route intraperitoneal; details: in vivo; how it was run: as §1
[5] = Cmax in mouse at 10 mg/kg, po; type: ADME, organism-based; design: dose 10 mg/kg, route oral; details: in vivo; how it was run: as §1
[6] = Tmax in mouse at 10 mg/kg, po; type: ADME, organism-based; design: dose 10 mg/kg, route oral; details: in vivo; how it was run: as §1
[7] = AUC (0 to 6 hrs) in mouse at 100 mg/kg, po; type: ADME, organism-based; design: time < 6 hr, dose 100 mg/kg, route oral; details: plasma; how it was run: as §1
Aurora kinase B = Aurora kinase B (Homo sapiens, UniProt Q96GD4); experiment: Inhibition of AurB
[8] = Tmax in mouse at 30 mg/kg, po; type: ADME, organism-based; design: dose 30 mg/kg, route oral; details: in vivo; how it was run: as §1
[9] = molecular target: Tyrosine-protein kinase Lck (Homo sapiens, UniProt P06239); experiment: Inhibition of LCK
[10] = AUC (0 to 6 hrs) in mouse at 10 mg/kg, po; type: ADME, organism-based; design: time < 6 hr, dose 10 mg/kg, route oral; details: plasma; how it was run: as §1
[11] = Tmax in mouse at 100 mg/kg, po; type: ADME, organism-based; design: dose 100 mg/kg, route oral; details: in vivo; how it was run: as §1
[12] = Intrinsic clearance in human Hepatocytes assessed as per million cells; type: ADME, cell-based, Liver, Hepatocyte
[13] = Tmax in mouse at 30 mg/kg, ip; type: ADME, organism-based; design: dose 30 mg/kg, route intraperitoneal; details: in vivo; how it was run: as §1
[14] = Cmax in mouse at 30 mg/kg, po; type: ADME, organism-based; design: dose 30 mg/kg, route oral; details: in vivo; how it was run: as §1
[15] = Intrinsic clearance in rat Hepatocytes assessed as per million cells; type: ADME, cell-based, Liver, Hepatocyte
[16] = Cmax in mouse at 100 mg/kg, po; type: ADME, organism-based; design: dose 100 mg/kg, route oral; details: in vivo; how it was run: as §1

Aurora kinase B, sequence (Q96GD4 whole entry): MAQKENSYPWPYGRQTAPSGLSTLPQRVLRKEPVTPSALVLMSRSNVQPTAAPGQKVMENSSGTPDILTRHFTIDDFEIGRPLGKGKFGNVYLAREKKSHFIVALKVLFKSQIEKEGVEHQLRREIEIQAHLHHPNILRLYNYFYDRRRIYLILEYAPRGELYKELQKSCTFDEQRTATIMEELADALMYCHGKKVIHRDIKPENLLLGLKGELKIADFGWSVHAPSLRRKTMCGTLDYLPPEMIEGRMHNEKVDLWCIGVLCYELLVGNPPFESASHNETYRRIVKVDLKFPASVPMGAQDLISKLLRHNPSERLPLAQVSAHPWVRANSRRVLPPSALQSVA
Tyrosine-protein kinase Lck, sequence (P06239 whole entry): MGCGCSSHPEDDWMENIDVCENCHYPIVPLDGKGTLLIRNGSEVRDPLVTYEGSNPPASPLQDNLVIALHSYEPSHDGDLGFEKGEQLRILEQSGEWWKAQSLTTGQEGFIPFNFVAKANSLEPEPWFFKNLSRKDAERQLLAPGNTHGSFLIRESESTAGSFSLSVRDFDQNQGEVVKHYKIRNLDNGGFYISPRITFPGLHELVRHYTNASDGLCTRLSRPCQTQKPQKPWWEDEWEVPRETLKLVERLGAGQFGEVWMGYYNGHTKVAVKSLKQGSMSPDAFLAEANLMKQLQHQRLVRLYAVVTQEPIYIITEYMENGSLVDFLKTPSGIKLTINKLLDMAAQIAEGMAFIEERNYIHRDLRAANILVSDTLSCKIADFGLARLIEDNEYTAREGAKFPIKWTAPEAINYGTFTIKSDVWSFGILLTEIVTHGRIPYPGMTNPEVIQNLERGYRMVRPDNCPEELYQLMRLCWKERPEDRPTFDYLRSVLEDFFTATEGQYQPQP

Compound: Cc1cn2c(-c3cn[nH]c3)cnc2c(Nc2ccc(C(=O)N3CCNCC3)cc2F)n1
- IC50 [1]: > 20 µM
- AUC(0-t) at 6 h [2]: 1.4 µM·h
- AUC(0-t) at 6 h [3]: 17.1 µM·h
- Cmax [4]: 17.9 µM
- Cmax [5]: 0.04 µM
- Tmax [6]: 6 h
- AUC(0-t) at 6 h [7]: 8.1 µM·h
- IC50 (Aurora kinase B): > 20 µM
- Tmax [8]: 2 h
- IC50 [9]: > 20 µM
- AUC(0-t) at 6 h [10]: 0.1 µM·h
- Tmax [11]: 4 h
- hepatocyte CLint [12]: 2 µL/min/1e6 cells
- Tmax [13]: 0.5 h
- Cmax [14]: 0.42 µM
- hepatocyte CLint [15]: 5.3 µL/min/1e6 cells
- Cmax [16]: 1.6 µM
